{
  "source": "ChEMBL document CHEMBL2311371",
  "about": "“Effects of fluorines on nonsecosteroidal vitamin D receptor agonists” (2013)",
  "key": {"[1]": {"target": "T1, Vitamin D3 receptor (Homo sapiens) (UniProt P11473)", "T1 sequence (whole entry)": "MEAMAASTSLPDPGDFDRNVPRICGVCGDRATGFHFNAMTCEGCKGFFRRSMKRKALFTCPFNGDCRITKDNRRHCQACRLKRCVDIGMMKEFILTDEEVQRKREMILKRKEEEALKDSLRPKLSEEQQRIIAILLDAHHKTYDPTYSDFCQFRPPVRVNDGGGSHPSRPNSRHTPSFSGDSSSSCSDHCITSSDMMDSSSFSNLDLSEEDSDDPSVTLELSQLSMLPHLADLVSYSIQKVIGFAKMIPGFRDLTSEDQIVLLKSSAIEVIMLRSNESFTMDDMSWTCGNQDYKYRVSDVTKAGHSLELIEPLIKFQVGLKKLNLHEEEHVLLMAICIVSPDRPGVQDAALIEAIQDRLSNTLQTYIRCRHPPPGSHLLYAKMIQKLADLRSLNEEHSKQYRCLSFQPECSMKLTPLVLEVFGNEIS", "test": "Agonist activity at VDR in human MG-63 cells assessed as osteocalcin production compound incubated for 8 hrs measured after 4 days by EIA relative to 1,25(OH)2D3", "type": "cell-based", "in_short": "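MG-63 cells seeded 2×10^3/well in serum-free MEM, 24 h at 37 °C, 5% CO2; washed and switched to 5% DCC-FBS/MEM. Serial dilutions 10^-7 to 10^-11 mol/L (0.1% DMSO) applied 8 h, then medium replaced and culture continued 4 days. Gla-type osteocalcin in supernatant measured by EIA at 450 nm against standards. EC50 expressed as ratio to 1,25(OH)2D3 (set 100%).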"}, "HL-60": {"tested_on": "HL-60", "test": "Induction of human HL60 cell differentiation after 4 days by WST-8 assay relative to 1.25-OH2 D3", "type": "functional", "in_short": "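HL-60 cells seeded 2×10^5 cells/mL in RPMI-1640 with 10% heat-inactivated FBS and antibiotics, 37 °C, 5% CO2. Cultured 4 days with 10^-10 to 10^-7 M compound. On the final day, PMA (final 100 ng/mL) plus WST-8 (final 20%) added for 90 min; absorbance change read at 450 nm. EC50 expressed as ratio to 1,25(OH)2D3 (set 100%).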"}, "[2]": {"target": "T1, Vitamin D3 receptor (Homo sapiens)", "test": "Agonist activity at VDR in human MG-63 cells assessed as transcriptional activation of osteopontin gene after 3 days by luciferase reporter gene assay relative to 1,25(OH)2D3", "type": "cell-based", "in_short": "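MG-63 cells seeded 2×10^3/well, 24 h at 37 °C, 5% CO2. Cotransfected with VDRE-luciferase construct (three osteopontin-promoter VDRE repeats, 0.05 µg) plus pRL-SV40 (0.001 µg) by lipofection. Kept 8 h in MEM with 5% DCC-FBS, then dosed 10^-7 to 10^-11 mol/L (0.1% DMSO) for 3 days. Dual-luciferase readout on lysates. EC50 expressed as ratio to 1,25(OH)2D3 (set 100%).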"}},
  "data": [
    {"compound": "CCC(CC)(c1ccc(OCC(O)CO)c(C)c1)c1ccc(OCC(O)C(C)(C)C)c(C)c1", "note": "(centres undefined) [LG-190178]", "values": [
      {"measurement": "Activity", "setting": "[1]", "result": 185, "unit": "%"},
      {"measurement": "Activity", "setting": "HL-60", "result": 71, "unit": "%"}
    ]},
    {"compound": "CCC(CC)(c1ccc(/C=C/C(O)(C(F)(F)F)C(F)(F)F)c(C)c1)c1ccc(OC[C@@H](O)CCC(=O)[O-])c(C)c1.[Na+]", "values": [
      {"measurement": "Activity", "setting": "[2]", "result": 592, "unit": "%"},
      {"measurement": "Activity", "setting": "[1]", "result": 3750, "unit": "%"},
      {"measurement": "Activity", "setting": "HL-60", "result": 252, "unit": "%"}
    ]},
    {"compound": "CCC(CC)(c1ccc(CCC(O)(C(F)(F)F)C(F)(F)F)c(C)c1)c1ccc(OC[C@@H](O)CCC(=O)[O-])c(C)c1.[Na+]", "values": [
      {"measurement": "Activity", "setting": "[2]", "result": 91, "unit": "%"},
      {"measurement": "Activity", "setting": "[1]", "result": 429, "unit": "%"},
      {"measurement": "Activity", "setting": "HL-60", "result": 106, "unit": "%"}
    ]},
    {"compound": "CCC(CC)(c1ccc(C#CC(O)(C(F)(F)F)C(F)(F)F)c(C)c1)c1ccc(OC[C@@H](O)CCC(=O)[O-])c(C)c1.[Na+]", "values": [
      {"measurement": "Activity", "setting": "[2]", "result": 30, "unit": "%"},
      {"measurement": "Activity", "setting": "[1]", "result": 546, "unit": "%"},
      {"measurement": "Activity", "setting": "HL-60", "result": 227, "unit": "%"}
    ]},
    {"compound": "CCC(O)(/C=C/c1ccc(C(CC)(CC)c2ccc(OC[C@@H](O)CCC(=O)[O-])c(C)c2)cc1C)CC.[Na+]", "values": [
      {"measurement": "Activity", "setting": "[2]", "result": 105, "unit": "%"},
      {"measurement": "Activity", "setting": "[1]", "result": 447, "unit": "%"},
      {"measurement": "Activity", "setting": "HL-60", "result": 126, "unit": "%"}
    ]}
  ]
}
